Assay results of several laboratories.
Protocols differ between the studies behind these lines.

SMILES | system | conditions | Cmax
CC(C)=CCC[C@](C)(O[C@@H]1O[C@H](CO)[C@@H](O)[C@H](O)[C@H]1O)[C@H]1CC[C@]2(C)[C@@H]1[C@H](O)C[C@@H]1[C@@]3(C)CC[C@H](O)C(C)(C)[C@@H]3CC[C@]12C | mouse, plasma | oral, 10 mg/kg | 107 ng/mL
CC(C)[C@]12O[C@H]1[C@@H]1O[C@]13[C@]1(O[C@H]1C[C@H]1C4=C(CC[C@@]13C)C(=O)OC4)[C@@H]2O | SCID mouse, plasma | intravenous, 0.6 mg/kg | 1290 ng/mL
N=C(N)NCCC[C@H](NC(=O)[C@H](Cc1ccccc1)NC(=O)[C@H](CCC(N)=O)NC(=O)OCc1ccccc1)C(=O)c1nccs1 | female C57BL/6 mouse, plasma | intravenous, 5 mg/kg | 3460 ng/mL
C[C@@H](O)[C@@H]1NC(=O)CNC(=O)[C@H](Cc2c[nH]cn2)NC(=O)[C@H](Cc2c[nH]c3ccccc23)NC(=O)[C@H](CC(N)=O)NC(=O)CNC(=O)C[C@@H](C(=O)N[C@@H](Cc2c[nH]c3ccccc23)C(=O)N[C@@H](Cc2ccccc2)C(=O)N[C@@H](Cc2ccccc2)C(=O)N[C@@H](CC(N)=O)C(=O)N[C@@H](Cc2ccc(O)cc2)C(=O)N[C@@H](Cc2ccc(O)cc2)C(=O)N[C@@H](Cc2c[nH]c3ccccc23)C(=O)O)NC(=O)[C@@H]2CCCN2C(=O)[C@H](CO)NC1=O | mouse, plasma | intravenous, 3 mg/kg | 11400 ng/mL
COc1cc(C(=O)c2nc(-c3cccc4[nH]ccc34)c[nH]2)cc(OC)c1OC | male CD-1 mouse, plasma | intraperitoneal, 15 mg/kg | 1870 ng/mL
Cc1[nH]c(C)c(S(=O)(=O)Nc2ccc(S(F)(F)(F)(F)F)cc2)c1C(=O)N1CCC(F)(F)C1 | mouse, plasma | intraperitoneal, 40 mg/kg | 31 µM
CCOC(=O)c1c(NC(=O)CNC(C)C)sc2c1CCCCC2 | male mouse, brain | intraperitoneal, 100 mg/kg, single dose | 15800 ng/g
O=C1CCC(N2Cc3c(ccc4c3OCC43CCN(Cc4ccccc4)CC3)C2=O)C(=O)N1 (centres unmarked) | male CD-1 mouse, plasma | intravenous, 1 mg/kg | 299 ng/mL
